An excerpt weighted towards active compounds, which were near 1.7% of everything screened.
eIF4H inh = inhibitors of RNA binding by human eIF4H; Q15056; eIF4H fluorescence polarization binding assay; inhibition, % at 35 µM; 290,000 tested, 0.94% active; AID 2012;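 note: calls also rest on retests at 20 µM and on dose response follow-up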
SKN-1 block = inhibitors of C. elegans SKN-1; 360,000 tested, 0.49% active; C. elegans VP596 Pgst-4::GFP/RFP ratio, acrylamide-induced, 24 h; AID 624304; inhibition, % at 21.8 µM;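 active = interference check ratio from 0.5 to 1.5 plus GFP to RFP signal ratio inhibition reaching or exceeding a fixed threshold, cut at about 30% in these data, passing the limit was not always enough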
MLLE-PAM2 inh = blocks PAM2 peptide binding to the PABP1 MLLE domain; P11940; 360,000 tested, 0.36% active; GST-MLLE / FITC-PAM2 fluorescence polarization; inhibition, % at 20 µM; AID 588489; in the data active = inhibition above about 35%, passing the limit was not always enough
MT1-MMP act inh = blocks activation of human MT1-MMP. P50281. HT1080 RFP-PRO-GFP cells, GFP/RFP ratio fluorescence, overnight; percent of plate control window, DMSO zero. GFP/RFP ratio change, % at 20 µM. 360,000 tested, 0.061% active. AID 651647;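 active = GFP/RFP ratio change of at least 30% with cell ATP level not reduced by more than half and red fluorescence within 50% of control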
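Assay system – RFP-PRO-GFP reporter HT1080 cells · Compound dosing – single dose of 20 µM compound, 1% DMSO final · Incubation – overnight compound exposure at 37 °C · Measure – GFP/RFP fluorescence ratio · Benchmarks – DMSO wells and RFP-L50D-GFP cells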
PABP polyA inh = PABP-poly(A) binding inhibition. inhibition, % at 35 µM. AID 2014. P11940. PABP-poly(A) RNA binding, fluorescence polarization. 290,000 tested, 1% active;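 note: calls also rest on retests at 20 µM and on dose response follow-up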
A number is an active result; 0 = inactive; ? = inconclusive; - = not tested or not shown; + = active, no number. Unless noted, the rule behind the calls is not given here.

SMILES | eIF4H inh | SKN-1 block | MLLE-PAM2 inh | MT1-MMP act inh | PABP polyA inh
COc1ccc(CN2CCCC(C(=O)c3cccc(Cl)c3)C2)cc1 (stereo unspecified) | 0 | 43.2 | 0 | 0 | 0
COC(=O)C1=C(c2cc3ccccc3o2)C[C@@H]2CC[C@H]1N2C(=O)N1CCC(O)CC1 | - | 0 | 0 | 0 | -
O=NN1CCCCC1 | - | 0 | 0 | 0 | -
Cc1sc2ncn(CC(=O)NCCCC(=O)N3CCC4(CC3)OCCO4)c(=O)c2c1C | 0 | 0 | 0 | 0 | 0
O=C1NC(=O)N(Cc2cccs2)C(=O)/C1=C/c1ccc(N2CCOCC2)cc1 | 0 | 0 | 0 | 0 | 0
COc1ccccc1NC(=O)COC(=O)c1cn(C)c2ccccc12 | - | 0 | 0 | 0 | -
CCCCn1c(NC(=O)c2ccc(Br)o2)c(C(=O)OCC)c2nc3ccccc3nc21 | 0 | 0 | 0 | 0 | 0
COc1cc2c(cc1OC)-c1c(OC)c(OC)cc3c1[C@H](C2)[N+](C)(C)CC3 | 0 | 0 | 0 | 0 | 0
O=C1NC(=O)C(=Cc2csc3ccccc23)C(=O)N1 | 0 | 0 | 40.7 | 0 | 0
C=CCn1c(O)c(C=Nc2ccc(N(CC)CC)cc2)c(=O)[nH]c1=O | 53.8 | 0 | 0 | 0 | 62.0
C=CCN1C(=O)C2(C(C(=O)OCC)=C(N)Oc3ccccc32)C2=C1CCCC2=O (stereo unspecified) | 0 | 36.9 | 0 | 0 | 0
O=c1[nH]c(=O)n(C2CCCCC2)c(O)c1/C=N/N1CCCCC1c1cccnc1 (stereo unspecified) | 0 | 0 | 0 | 0 | 0
CN(C)P(=NC(=S)c1cccn1C)(N(C)C)N(C)C | 0 | 0 | 36.6 | 0 | 0
CCCCN1C(=O)/C(=C/c2ccc(N(C)C)cc2)C(=O)N(Cc2ccco2)C1=O | ? | 39.9 | 0 | 0 | ?
CC(C)CNP(=S)(c1ccccc1)C(C)(C)C (stereo unspecified) | 0 | 0 | 0 | 0 | 0
CCN1C[C@]2(COC)CC[C@H](OC)[C@@]34C1[C@]1(OCO[C@@]15C[C@H](OC)[C@H]1C[C@@H]3[C@@H]5[C@H]1OC)[C@@H](O)[C@H]24 | - | 0 | 0 | 0 | -
COc1ccc(C)cc1NC1=NCCCS1 | 0 | 0 | 0 | 0 | ?
COc1cc(N2CCOCC2)ccc1/C=C1\C(=O)NC(=O)N(C2CCCCC2)C1=O | ? | 50.2 | 0 | 0 | 0
O=c1[nH]c(=O)n(-c2cccc3ccccc23)c(O)c1/C=N/N1CCCCC1c1cccnc1 (stereo unspecified) | 89.0 | 0 | 0 | 0 | 9.1
CC1CCN(c2cc(Br)c([N+](=O)[O-])cc2F)CC1 | 0 | 0 | 0 | 0 | 0
CCOc1cccc(N2C(=O)CC(=O)NC2=O)c1 | 0 | 0 | 0 | 0 | 0
CN1C(=O)NC(=O)/C(=C/c2ccc([N+](=O)[O-])o2)C1=O | ? | - | - | - | 48.8
CCN(CC)c1ccc(/C=C2\C(=O)NC(=O)N(Cc3ccco3)C2=O)cc1 | ? | 48.1 | 0 | 0 | 0
N[C@@H](Cc1ccccc1)C(=O)N1C[C@H]2C[C@@H](C1)c1cccc(=O)n1C2 | 0 | 0 | 0 | 0 | 0
CC1=NN(Cc2c[nH]c3ccccc23)C(C)(C)C1 | 0 | 0 | 0 | 0 | 0
SMILES | eIF4H inh | SKN-1 block | MLLE-PAM2 inh | MT1-MMP act inh | PABP polyA inh
COc1ccc(OC)c(N=Cc2c(O)n(Cc3ccccc3)c(=S)[nH]c2=O)c1 | 35.0 | 0 | 0 | 0 | 58.1
CCC1C2Cn3c(nc4ccccc43)C1N(C)O2 (stereo unspecified) | 0 | 0 | 0 | 0 | 0
O=C(c1cn(Cc2ccccc2)c2ccccc12)N1CCCCC1 | 0 | 0 | 0 | 0 | 0
CCOP(=O)(OCC)c1cc(CC)ccc1O | 0 | 0 | 0 | 0 | 0
Cc1ccc(Sc2ccc(C=C3C(=O)N(C)C(=O)N(C)C3=O)o2)cc1 | ? | 0 | 0 | 0 | 118.3
Cn1c(O)c(C=Nc2ccccc2Sc2ccccc2)c(=O)n(C)c1=O | 0 | 0 | 0 | 0 | +
Cc1ccc(N2C(=O)NC(=O)/C(=C\c3cn(CC(=O)O)c4ccccc34)C2=O)cc1 | ? | 0 | 0 | 0 | ?
O=C1NC(=O)N(c2ccccc2)C(=O)/C1=C\c1ccc([N+](=O)[O-])o1 | 78.0 | - | - | - | 56.6
Cc1cc(C)c(-n2c(O)c(/C=N/NC(=O)c3ccncc3)c(=O)[nH]c2=O)c(C)c1 | 57.3 | 0 | 0 | 0 | 39.3
CCN1C(=O)NC(=O)/C(=C\c2ccc(N3CCOCC3)cc2OC)C1=O | ? | - | - | - | 77.6
Cc1ccccc1-n1c(O)c(/C=N/NC(=O)c2ccncc2)c(=O)[nH]c1=O | 0 | 0 | 0 | 0 | 0
CC(C)c1ccc(N2C(=O)CC(=O)NC2=O)cc1 | ? | 0 | 0 | 0 | 18.2
Cc1cccc(N2C(=O)NC(=O)/C(=C\c3ccc4c(c3)CCCN4Cc3ccccc3)C2=O)c1 | ? | 39.6 | 0 | 0 | 0
CN1C(=O)/C(=C\c2ccc(Br)s2)C(=O)NC1=S | 0 | 37.3 | 0 | - | 0
O=C1c2ccccc2-c2cccc3cccc1c23 | - | 0 | 55.1 | 0 | -
O=C(CSC1c2ccccc2-c2ccccc21)N/N=C/c1ccccc1O | 0 | 0 | 40.0 | 0 | 0
O=c1[nH]c(=S)n(C2CC2)c(O)c1/C=N/Nc1cccc2ccccc12 | 0 | 0 | 0 | 0 | 0
COc1ccc(OCC(=O)N2CCCC(N3CCN(c4ccccc4C)CC3)C2)cc1 (stereo unspecified) | 0 | 0 | 0 | 0 | 0
CN1C(=O)C(=Cc2ccc(-c3cccc(Cl)c3)o2)C(=O)N(C)C1=O | 0 | - | - | - | 0
CC1=NN(c2ccccc2)C(=O)C1/C=C1/C(=O)NC(=O)N(c2cccc(C)c2)C1=O (stereo unspecified) | 0 | - | - | - | 0
COc1cccc(N2C(=O)CC(=O)NC2=O)c1 | 76.6 | 0 | 0 | 0 | 75.8
O=C(O)Cn1cc(/C=C2\C(=O)NC(=O)N(Cc3ccco3)C2=O)c2ccccc21 | ? | 0 | 0 | 0 | 127.2
O=C(NC(=S)N1C[C@H]2C[C@H](C1)c1cccc(=O)n1C2)c1ccc(Cl)cc1 | 0 | 0 | 42.4 | 0 | 0
CN(C)c1ccc(C=C2C(=O)NC(=S)NC2=O)cc1[N+](=O)[O-] | 0 | 0 | 40.0 | 0 | 0
OCC[n+]1c2ccccc2nc2ccc(N3CCOCC3)cc21 | 0 | 37.6 | 0 | 0 | 0
SMILES | eIF4H inh | SKN-1 block | MLLE-PAM2 inh | MT1-MMP act inh | PABP polyA inh
CCOC(=O)c1c(N)n(CCN2CCCCC2)c2nc3ccccc3nc12 | 94.5 | 0 | 0 | 0 | 105.4
CCCCn1c(=O)c(C=Nc2ccc(Cl)cc2)c(O)n(Cc2ccco2)c1=O | 0 | 0 | 0 | 0 | 0
CCCCn1c(NS(=O)(=O)c2ccccc2)c(C(=O)OCC)c2nc3ccccc3nc21 | + | 0 | 0 | 0 | 63.6
O=C1c2ccccc2-c2cc3ccccc3cc21 | - | 0 | 46.2 | 0 | -
COc1ccc(OC)c(N2C(=O)NC(=O)/C(=C\c3ccc([N+](=O)[O-])s3)C2=O)c1 | 0 | 0 | 0 | 0 | 0
CCC(C)NC(=O)c1c(N)n(CCCOC)c2nc3ccccc3nc12 (stereo unspecified) | 60.6 | 0 | 0 | 0 | 68.4
Oc1ccc(/C=N/NP(=S)(c2ccccc2)c2ccccc2)cc1 | 0 | 37.8 | 0 | 0 | 0
COc1cc(/C=N/NP(=S)(c2ccccc2)c2ccccc2)ccc1O | 0 | 0 | 0 | 0 | 0
Cc1cc(OCC(=O)N2CCC(C(=O)O)CC2)c2c3c(c(=O)oc2c1)CCCC3 | 0 | 0 | 0 | 0 | 0

Screens as filed in PubChem BioAssay.
